Screens deposited in PubChem BioAssay by The Scripps Research Institute Molecular Screening Center.
Hits are enriched below; roughly 3% of the tested compounds scored in any of these assays.
CHRM4 agonist = agonists of human muscarinic M4 receptor (CHRM4) | activation, % at 3 µM | AID 624127 | CHO-K1 hM4/Gqi5, Fluo-8 calcium fluorescence; vehicle 0%, full acetylcholine response 100% | 360,000 tested, 0.14% active | P08173;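 active = activation above the run mean over all test wells plus 3 SD, cut at about 32% in these data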;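 note: peak over basal fluorescence ratio per well then scaled between controls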
CHRM4 antagonist = antagonists of human muscarinic M4 receptor (CHRM4). P08173. inhibition, % at 3 µM. CHO-hM4 cells, ACh EC80, Fluo-8 calcium fluorescence. AID 624125. 360,000 tested, 0.73% active;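 active = inhibition above its plate's cutoff, the mean inhibition of sample wells plus 3 SD, cut at about 27% in these data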
CHRM4 PAM = CHRM4 positive allosteric modulation | P08173 | CHO-K1 hM4/Gqi5, Fluo-8 calcium fluorescence, ACh EC20; 0% = ACh EC20, 100% = maximal ACh | activation, % at 3 µM | 360,000 tested, 0.4% active;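 active = activation above its plate's cutoff, the mean activation of sample wells plus 3 SD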
TAAR1 antagonist = antagonists of human TAAR1; Q96RJ0; CHO RD-HGA16 TAAR1, Fluo-8 calcium fluorescence, antagonist; inhibition, % at 3 µM; 360,000 tested, 1.5% active; AID 624466;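 active = inhibition above a per-plate cutoff, the mean inhibition of test compounds on that plate plus 3 SD, cut at about 49% in these data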
Target sequence (Q96RJ0 whole entry, looked up): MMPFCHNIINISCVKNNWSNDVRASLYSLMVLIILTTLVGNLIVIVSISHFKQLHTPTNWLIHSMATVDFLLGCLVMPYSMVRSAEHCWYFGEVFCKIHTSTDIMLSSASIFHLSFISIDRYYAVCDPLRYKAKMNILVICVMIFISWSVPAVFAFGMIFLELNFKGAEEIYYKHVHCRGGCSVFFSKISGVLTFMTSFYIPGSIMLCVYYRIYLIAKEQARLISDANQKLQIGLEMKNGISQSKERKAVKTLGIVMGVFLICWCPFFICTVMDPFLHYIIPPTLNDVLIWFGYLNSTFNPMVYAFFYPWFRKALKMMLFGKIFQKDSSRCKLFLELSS
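Assay system: CHO-derived RD-HGA16 cells stably expressing human TAAR1 plus Gα16. Timing: 140 s kinetic read after compound, 140 s after agonist. Technique: kinetic Fluo-8 calcium fluorescence measurement. Measure: % inhibition of agonist calcium response.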
TAAR1 ag = human TAAR1 agonism | Q96RJ0 | 360,000 tested, 0.99% active | CHO RD-HGA16 TAAR1, Fluo-8 calcium fluorescence; vehicle wells 0%, saturating PEA agonist 100% | activation, % at 3 µM | AID 624467;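 active = activation above the mean activation of all test compounds in the run plus 3 SD, cut at about 38% in these data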
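System: CHO-derived RD-HGA16 cells with stable Gα16 and human TAAR1. Times: 17-24 h plating, Fluo-8 75 min 37 °C, 30 min RT. Measured by: calcium-sensitive Fluo-8 signal, excitation 470-495, emission 515-575 nm. Read-out basis: % activation relative to PEA EC100 response. Control set: DMSO and PEA EC100. Repeats: no replicates (n 1).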
nonsel antag count = counter-screen for TAAR1 antagonists: nonselective antagonists. shares compounds with TAAR1 antagonist. counterscreen cell line, calcium fluorescence, antagonist mode. inhibition, % at 3 µM. 2,400 tested, 77% active; in the data active = inhibition above about 22%;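 note: CHO-Ga16 host cells stimulated with ATP at an EC80 level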
TAAR1 antag conf = human TAAR1 antagonism, confirmed. shares compounds with TAAR1 antagonist. TAAR1-expressing cells, fluorescence antagonist read-out. inhibition, % at 3 µM. 2,400 tested, 40% active. AID 651785; in the data active = inhibition above about 49%;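 note: CHO-Ga16 host cells challenged with agonist PEA near its EC80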
Ga16 nonsel ag = nonselective Ga16 agonism, counter-screen. activation, % at 3 µM. 2,400 tested, 18% active. shares compounds with TAAR1 antagonist. AID 651953. Ga16-expressing cells, calcium fluorescence, agonist counterscreen; in the data active = activation above about 12%
TAAR1 ag count = counter-screen for human TAAR1 antagonists: TAAR1 agonists | shares compounds with TAAR1 antagonist | hTAAR1 cell line, fluorescence activation, agonist mode | activation, % at 3 µM | 2,400 tested, 2% active; in the data active = activation above about 37%;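 note: CHO cells stably expressing TAAR1 with calcium dye readout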
Hits are given with their value; n = inactive; x = no result given.

SMILES	CHRM4 agonist	CHRM4 antagonist	CHRM4 PAM	TAAR1 antagonist	TAAR1 ag	nonsel antag count	TAAR1 antag conf	Ga16 nonsel ag	TAAR1 ag count
O=c1oc(C2(O)CCCCC2)cc2ccc(/C=C/c3ccc(F)cc3)cc12	n	n	n	63.2	n	25.9	n	n	n
Cc1cc(-c2cc(NC(=O)Cc3c[nH]c4ccccc34)ccc2Nc2cccnc2)ccc1F	x	x	x	62.9	n	26.8	n	n	n
CCN(CC)C(=O)c1cccc(-c2csc(C(C)(O)c3ccc(OC)cc3)n2)c1 (stereo unspecified)	n	n	n	86.2	n	39.8	60.4	14.9	n
COc1ccc(NC(=O)Nc2cccc3c2O[C@H](CN(C)C(=O)Nc2ccc4c(c2)OCO4)[C@@H](C)CN([C@H](C)CO)C3=O)cc1	n	n	n	65.0	n	33.0	53.0	n	n
CC(C)c1cccc(-c2ccc3c(c2)S(=O)(=O)c2cccc(C(=O)NCc4ccccc4)c2C3=O)c1	n	n	n	60.8	n	36.1	n	n	n
CN1CCN(C(c2cccs2)c2nnnn2Cc2ccc(F)cc2)CC1 (stereo unspecified)	n	n	n	n	n	x	x	x	x
N#Cc1ccc2nc(-c3ccc(CN4CCC5(CC4)CNc4ccccc45)cc3)c(-c3ccccc3)nc2c1	x	x	x	n	n	x	x	x	x
C[C@@H]1CCCCO[C@@H](CN(C)C(=O)Nc2ccc3c(c2)OCO3)[C@@H](C)CN([C@H](C)CO)C(=O)c2cc(NC(=O)Nc3ccc(C(F)(F)F)cc3)ccc2O1	x	x	x	n	n	x	x	x	x
CC(=O)OC(C=C(C)C)C/C(C)=C/COc1c2ccoc2cc2oc(=O)ccc12 (stereo unspecified)	n	n	n	70	n	28	54	n	n
O=C(COc1ccc(Cl)cc1)Nc1nc(-c2cccs2)cs1	n	n	n	68	n	23	n	n	n
Cc1ccc(C)c(N(C(=O)CNC(=O)c2ccco2)C(C(=O)NCC2CCCO2)c2ccccc2)c1 (stereo unspecified)	n	n	n	61	n	n	n	n	n
COc1ccccc1NS(=O)(=O)c1cccc(C(=O)N/N=C/c2ccc3c(c2)OCCO3)c1	n	n	n	56	n	32	n	n	n
c1ccc(-c2nc(SCc3nc4ccccc4[nH]3)c3oc4ccccc4c3n2)cc1	n	n	n	54	n	n	n	n	n
COc1ccc(-c2nc3cccc(C)n3c2NCC2CCCO2)cc1O (stereo unspecified)	n	n	n	65	n	27	n	n	n
CC1=C(C)CS(=O)N(c2ccc(S(N)(=O)=O)cc2)C1 (stereo unspecified)	n	n	n	n	n	x	x	x	x
Cc1nnc2n(c1=O)C(CS(=O)(=O)c1ccccc1)CS2 (stereo unspecified)	n	n	n	n	n	x	x	x	x
COc1ccccc1NC(=O)Nc1nc(CC(=O)Nc2cc(F)ccc2F)cs1	n	n	n	60	n	34	56	n	n
COc1cccc(N2CCN(C(=O)CC(C)(C)CC3=NS(=O)(=O)c4ccccc4N3)CC2)c1	n	n	n	72	n	36	59	14	n
C[C@@H](NS(=O)(=O)c1cc(Cl)ccc1F)[C@H](O)c1ccccc1	n	n	n	n	n	x	x	x	x
CN(C)CCN1CCN(C2CN(Cc3ccccc3)S(=O)(=O)C2)CC1 (stereo unspecified)	n	n	n	n	n	x	x	x	x
COc1ccc(CCNc2oc(COc3ccc(Br)cc3)nc2C#N)cc1OC	n	n	n	93	n	47	65	n	n
COc1ccc(CNC(=O)CN(C)S(=O)(=O)c2ccc(Cl)cc2)cc1	n	n	n	n	n	x	x	x	x
COc1ccc(OC)c(-n2nnnc2SCC(=O)NCCc2ccccc2)c1	n	n	n	n	n	x	x	x	x
c1ccc(-c2cc3nc(NCc4cccs4)ccn3n2)cc1	n	n	n	n	n	x	x	x	x
